Measured values from different studies.
In brackets after ≈: the same amount, converted by molar mass.

Compound	target or system	test	system	setting	quantity	result
CC(C)C[C@H](NC(=O)OCc1ccccc1)C(=O)N[C@@H](CC(C)C)C(=O)N[C@@H](CC(C)C)C(=O)C(=O)Nc1cccc2c1CCC2	RPMI-8226	cell growth or viability, MTS		72 h	IC50	0.0659 µM
NC[C@H]1O[C@H](O[C@H]2[C@H](O)[C@@H](O[C@H]3O[C@H](CO)[C@@H](O)[C@H](N)[C@H]3O)[C@H](N)C[C@@H]2N)[C@H](N)C[C@@H]1O	Bacillus cereus	microbial growth	ATCC11778		MIC	18.8 µg/mL
O=C1NN=C(N=Cc2ccc(O)c(O)c2)C1=NNn1c(-c2ccccc2)nc2ccccc2c1=O	Salmonella enterica	microbial growth, broth dilution	PARATYPHI	24 h	MIC	53.5 µM
CCn1cc(C(=O)O)c(=O)c2ccc(C)nc21	Salmonella enterica	microbial growth	CHOLERAESUIS	20 h, pH 5.5	MIC	1 µg/mL
CCCCCCCCCCCC(=O)OC[C@H]1O[C@@H](n2cc(C)c(=O)[nH]c2=O)C[C@@H]1OC(=O)c1ccc(C(C)(C)C)cc1	Bacillus cereus	microbial growth, broth dilution			MIC	2 µg/mL
CC[C@H]1OC(=O)[C@H](C)[C@@H](O[C@H]2C[C@@](C)(OC)[C@@H](O)[C@H](C)O2)[C@H](C)[C@@H](O[C@@H]2O[C@H](C)C[C@H](N(C)C)[C@H]2O)[C@](C)(O)C[C@@H](C)C(=O)[C@H](C)[C@@H](O)[C@]1(C)O	Bacillus cereus	microbial growth			MIC	3.13 µM
CCN1CCN(c2cc3c(cc2F)c(=O)c(C(=O)O)cn3C2CC2)CC1	Salmonella enterica	microbial growth	CHOLERAESUIS	20 h, pH 7	MIC	0.0625 µg/mL
COc1cc(Cc2cnc(N)nc2N)cc(OC)c1OC	Shigella dysenteriae	microbial killing, broth dilution		48 h	MBC	32 µg/mL (≈ 110 µM)
CC(C)C[C@H](NC(=O)OCc1ccccc1)C(=O)N[C@@H](Cc1c[nH]c2ccccc12)C(=O)N[C@@H](CC(C)C)C(=O)C(=O)Nc1ccccc1	RPMI-8226	cell growth or viability, MTS		72 h	IC50	0.313 µM
CCC1(c2ccc(N)cc2)CCC(=O)NC1=O (centres unmarked)	OVCAR-3	cell growth or viability, CCK-8		48 h	IC50	> 50 µM
C=C(C)[C@H]1Cc2c(ccc3c2O[C@@H]2COc4cc(OC)c(OC)cc4[C@@H]2C3=O)O1	ReNcell VM	cell growth or viability, imaging		24 h	IC50	~0.28 µM
O=c1[nH]cc(F)c(=O)[nH]1	Shigella dysenteriae	microbial killing, broth dilution		48 h	MBC	8 µg/mL (≈ 61.5 µM)
COc1ccc(C[C@H](NC(=O)[C@H](C)NC(=O)CN2CCOCC2)C(=O)N[C@@H](Cc2ccccc2)C(=O)[C@@]2(C)CO2)cc1	RPMI-8226	cell growth or viability, MTS		72 h	IC50	0.213 µM
CO/N=C(\C(=O)N[C@@H]1C(=O)N2C(C(=O)O)=C(CSC(=O)c3ccco3)CS[C@H]12)c1csc(N)n1	Salmonella enterica	microbial growth	CHOLERAESUIS	20 h, pH 5.5	MIC	1 µg/mL
CC(C=CC(O)=C1C(=O)CNC1=O)=CC(C)C1OC2(C)OC(C(O)C=C2C)C1C (centres unmarked)	Bacillus cereus	microbial growth			MIC	> 100 µM
COc1ccc(Cc2cc(C)cc(=O)n2O)cc1	Cryptococcus gattii	microbial growth			MIC80	2.3 µM (≈ 0.564 µg/mL)
O=c1c(O)c(-c2ccc(O)c(O)c2)oc2cc(O)cc(O)c12	Salmonella enterica	microbial growth	TYPHI		IC50	80.1 µM
Cc1cc(C2CCCCC2)n(O)c(=O)c1	Cryptococcus gattii	microbial growth			MIC80	2.3 µM (≈ 0.477 µg/mL)
CO/N=C(\C(=O)N[C@@H]1C(=O)N2C(C(=O)O)=C(CSc3nc(=O)c(=O)[nH]n3C)CS[C@H]12)c1csc(N)n1	Salmonella enterica	microbial growth	CHOLERAESUIS	20 h, pH 7.2	MIC	0.0625 µg/mL
Cc1cc(Cc2ccc(Cl)cc2)n(O)c(=O)c1	Cryptococcus gattii	microbial growth			MIC80	3 µM (≈ 0.749 µg/mL)
CC1=NN(CNc2ccccn2)C(=O)C1=NNn1c(-c2ccccc2)nc2ccccc2c1=O	Salmonella enterica	microbial growth, broth dilution	PARATYPHI	24 h	MIC	55.2 µM
CCCCCCCCCCCC(=O)OC[C@H]1O[C@@H](n2cc(C)c(=O)[nH]c2=O)C[C@@H]1O	Bacillus cereus	microbial killing, broth dilution			MBC	8 µg/mL (≈ 18.8 µM)
O=c1cccc(C2CCCCC2)n1O	Cryptococcus gattii	microbial growth			MIC80	1.7 µM (≈ 0.329 µg/mL)
